The subject of data set [1] is Rattus norvegicus. Nature of the data set: Mean urinary output in rats when compound administered at 0 mg/kg po and vehicle dosed at 0 umol/kg. The note with it: in vivo. Further details: dose 0 mg/kg, route oral. The data set is classed as ADME, organism-based, Urine. In short, it runs like this: (§1)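 Water-loaded male Sprague-Dawley rats (HC/CFY, 175-200 g) fasted and without water for 18 h. Oral gavage of 2.5-160 mg/kg in 1% CMC with 0.1% Tween 80, then distilled water 2.5 mL/100 g po. Urine collected 6 h in metabolic cages, mean output in mL/6 h/kg bw. Unpaired Student t-test against vehicle; dose-response by linear regression.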

Data set [2] has as its system Rattus norvegicus. Description: Mean Chlorine excretion in rats when compound administered at 40 mg/kg po and vehicle dosed at 134.35 umol/kg. The format is ADME, organism-based. Also on record: dose 40 mg/kg, route oral. The conditions noted are these: in vivo. Summed up: (§2)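 Male Sprague-Dawley rats (HC/CFY, 175-200 g), no food or water for 18 h before and during the test. Single gavage dose (2.5-160 mg/kg; vehicle 1% carboxymethyl cellulose/0.1% Tween 80, 0.5 mL/100 g bw), then distilled water 2.5 mL/100 g bw po. Individual metabolic cages, 6 h urine. K+ by flame photometry, Cl- colorimetric, as mequiv/6 h/kg bw; unpaired Student t-test vs control.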

Data set [3] has as its system Rattus norvegicus. Nature of the data set: Mean Chlorine excretion in rats when compound administered at 10 mg/kg po and vehicle dosed at 33.59 umol/kg. The format is ADME, organism-based. Also on record: dose 10 mg/kg, route oral. The conditions noted are these: in vivo. In short, it runs like this:
as §2

Data set [4] is described as follows: Acute toxicity in mice when given po. The data set is classed as organism-based. The note with it: mouse, in vivo, read-out: DL50 (the source's name). In short, it runs like this: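 Male Swiss mice (SPF, HC/CFLP strain, 20–25 g), oral dosing; mortality followed over 15 days; LD50 derived by the Litchfield and Wilcoxon method.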
In data set [5] the test system is Rattus norvegicus. Description: Mean sodium excretion in rats when compound administered at 10 mg/kg po and vehicle dosed at 33.59 umol/kg. The data set is classed as ADME, organism-based. Also on record: dose 10 mg/kg, route oral. The conditions noted are these: in vivo. Summed up:
(§3)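 Male Sprague-Dawley rats (HC/CFY, 175-200 g) fasted and water-deprived 18 h before and during the test. Dosed by gavage at 2.5-160 mg/kg in 1% carboxymethyl cellulose/0.1% Tween 80, 0.5 mL/100 g bw. Immediately hydrated with water (2.5 mL/100 g bw, po). Urine collected 6 h in metabolic cages; Na+ and K+ by flame photometry; mean mequiv/6 h/kg bw; nonpaired Student t-test.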

Data set [6] relates to Rattus norvegicus. Description: Mean sodium excretion in rats when compound administered at 2.5 mg/kg po and vehicle dosed at 8.4 umol/kg. The conditions noted are these: in vivo. Also on record: dose 2.5 mg/kg, route oral. The format is ADME, organism-based. Summed up:
as §3

Data set [7] has as its system Rattus norvegicus. Nature of the data set: Volume of urine 6 hr after the compound was administered 10 mg/kg po in rat. The format is ADME, organism-based. Also on record: dose 10 mg/kg, route oral. The conditions noted are these: in vivo. In short, it runs like this: (§4)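 Onset/duration protocol: male Sprague-Dawley rats (HC/CFY, 175-200 g), food and water withdrawn for 18 h before and during the test. Single gavage dose in 1% carboxymethyl cellulose/0.1% Tween 80 (0.5 mL/100 g bw), then distilled water load (2.5 mL/100 g bw po). Two rats per metabolic cage, six pairs per group. Urine collected at 0-1, 1-2, 2-3, 3-4 and 4-6 h; Na+ by flame photometry. Vehicle controls; nonpaired Student t-test.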

Data set [8] has as its system Rattus norvegicus. Nature of the data set: Urinary sodium 2 hr after the compound was administered 10 mg/kg po in rat. The data set is classed as ADME, organism-based, Urine. Further details: dose 10 mg/kg, route oral. The conditions noted are these: in vivo. Summed up: (§5)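 Onset and duration study in fasted, water-loaded male Sprague-Dawley rats housed two per metabolic cage, six pairs per group. Single oral dose given, then water 2.5 mL/100 g po. Urine volume and sodium (flame photometry) measured over 0-1, 1-2, 2-3, 3-4 and 4-6 h intervals. Mean values compared with vehicle by Student t-test.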

The subject of data set [9] is Rattus norvegicus. Description: Mean sodium excretion in rats when compound administered at 80 mg/kg po and vehicle dosed at 268.71 umol/kg. The format is ADME, organism-based. Further details: dose 80 mg/kg, route oral. The note with it: in vivo. Summed up: as §3
Data set [10] deals with Rattus norvegicus. Nature of the data set: Volume of urine 1 hr after the compound was administered 10 mg/kg po in rat. The format is ADME, organism-based. Further details: dose 10 mg/kg, route oral. The conditions noted are these: in vivo. In short, it runs like this: as §4
The test system of data set [11] is Rattus norvegicus. Description: Mean urinary output in rats when compound administered at 20 mg/kg po and vehicle dosed at 67.18 umol/kg. The note with it: in vivo. Also on record: dose 20 mg/kg, route oral. The data set is classed as ADME, organism-based, Urine. Summed up:
as §1

The test system of data set [12] is Rattus norvegicus. Nature of the data set: Post dosing time interval of maximum activity. The data set is classed as functional. Summed up: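 Interval of peak activity taken from timed urine collections (0-1, 1-2, 2-3, 3-4, 4-6 h) after a single oral dose in water-loaded fasted rats, […]. Urine volume and Na+ excretion followed over time.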

Data set [13] has as its system Rattus norvegicus. Nature of the data set: Mean urinary output in rats when compound administered at 5 mg/kg po and vehicle dosed at 16.79 umol/kg. The format is ADME, organism-based, Urine. Further details: dose 5 mg/kg, route oral. The note with it: in vivo. In short, it runs like this: as §1
Data set [14] deals with Rattus norvegicus. Nature of the data set: Mean potassium excretion in rats when compound administered at 10 mg/kg po and vehicle dosed at 33.59 umol/kg. The note with it: in vivo. Further details: dose 10 mg/kg, route oral. The format is ADME, organism-based. In short, it runs like this:
as §2

Data set [15] has as its system Rattus norvegicus. Description: Mean Chlorine excretion in rats when compound administered at 20 mg/kg po and vehicle dosed at 67.18 umol/kg. The format is ADME, organism-based. Also on record: dose 20 mg/kg, route oral. The conditions noted are these: in vivo. Summed up: as §2
In data set [16] the test system is Rattus norvegicus. Description: Mean sodium excretion in rats when compound administered at 0 mg/kg po and vehicle dosed at 0 umol/kg. The data set is classed as ADME, organism-based. Further details: dose 0 mg/kg, route oral. The note with it: in vivo. Summed up: as §3
For data set [17], the system named is Rattus norvegicus. Description: Mean urinary output in rats when compound administered at 40 mg/kg po and vehicle dosed at 134.35 umol/kg. Further details: dose 40 mg/kg, route oral. The format is ADME, organism-based, Urine. The note with it: in vivo. Summed up:
as §1

The subject of data set [18] is Rattus norvegicus. Description: Mean Chlorine excretion in rats when compound administered at 5 mg/kg po and vehicle dosed at 16.79 umol/kg. The format is ADME, organism-based. Also on record: dose 5 mg/kg, route oral. The note with it: in vivo. In short, it runs like this:
as §2

Data set [19] relates to Rattus norvegicus. Description: Mean potassium excretion in rats when compound administered at 2.5 mg/kg po and vehicle dosed at 8.4 umol/kg. The format is ADME, organism-based. The conditions noted are these: in vivo. Further details: dose 2.5 mg/kg, route oral. Summed up: as §2
Data set [20] relates to Rattus norvegicus. Description: Mean potassium excretion in rats when compound administered at 0 mg/kg po and vehicle dosed at 0 umol/kg. The data set is classed as ADME, organism-based. Also on record: dose 0 mg/kg, route oral. The conditions noted are these: in vivo. In short, it runs like this:
as §2

In data set [21] the test system is Rattus norvegicus. Description: Urinary sodium 6 hr after the compound was administered 10 mg/kg po in rat. The data set is classed as ADME, organism-based, Urine. Further details: dose 10 mg/kg, route oral. The conditions noted are these: in vivo. In short, it runs like this:
as §5

Each structure is given as a SMILES string.

Regarding `NS(=O)(=O)c1cc2c(cc1Cl)NCNS2(=O)=O` [HYDROCHLOROTHIAZIDE], the V in the data set on Rattus norvegicus [1] is on record as 24.3 ml 6hr-1 (kg of body weight)-1; in the data set with Rattus norvegicus [11], 42.94 ml 6hr-1 (kg of body weight)-1; in the data set on Rattus norvegicus [13] it was 38.07 ml 6hr-1 (kg of body weight)-1; in the data set with Rattus norvegicus [17] it was 44.48 ml 6hr-1 (kg of body weight)-1. In addition, the Cl- in the data set with Rattus norvegicus [2] is recorded as 3.94 m equiv 6hr-1 kg-1 (body weight)-1; in the data set with Rattus norvegicus [3], 4.44 m equiv 6hr-1 kg-1 (body weight)-1; in the data set on Rattus norvegicus [15] it was 4.67 m equiv 6hr-1 kg-1 (body weight)-1; with Rattus norvegicus [18], 4.88 m equiv 6hr-1 kg-1 (body weight)-1. Moreover, in [4], the LD50 was greater than 6000 mg/kg. Further, the Na is 2.86 m equiv 6hr-1 kg-1 (body weight)-1 in the data set on Rattus norvegicus [5], 2.14 m equiv 6hr-1 kg-1 (body weight)-1 with Rattus norvegicus [6], 3.19 m equiv 6hr-1 kg-1 (body weight)-1 in the data set on Rattus norvegicus [9] and 0.32 m equiv 6hr-1 kg-1 (body weight)-1 in the data set with Rattus norvegicus [16]. Besides, the Urine volume in the data set with Rattus norvegicus [7] was 3.42 mL; in the data set with Rattus norvegicus [10], 1.38 mL. Besides, the entries for the “Urinary Na+” value with Rattus norvegicus [8] and in the data set on Rattus norvegicus [21] were 0.39 m equiv and 0.24 m equiv, respectively. Further, the Time in the data set on Rattus norvegicus [12] came out at 2 h. In addition, the K in the data set with Rattus norvegicus [14] was 1.14 m equiv 6hr-1 kg-1 (body weight)-1; in the data set on Rattus norvegicus [19], 1.26 m equiv 6hr-1 kg-1 (body weight)-1; in the data set with Rattus norvegicus [20], 0.53 m equiv 6hr-1 kg-1 (body weight)-1.
